Marks after values point to notes of the source that are not given here.
Tests used:
CYP2C9 = assay: Induction of P450 mRNA in human hepatocytes; assay type: cell-based; settings: up to 10 µmol/L
Procedure, shortened: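 Three human hepatocyte batches were cultured as monolayers and treated for 48–89 h with test compound, diluted 1000-fold from DMSO stock, or vehicle. Medium with fresh drug renewed every 24 h; rifampicin and omeprazole served as positive controls. CYP mRNA then measured.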

[1] = Toxicokinetics of the 4-week toxicity study in dog; assay type: in vivo, Beagle dog; settings: for AUC0‐24 h (day 8/28): day 28
CYP3A4 = settings: clinical trials, man, 10 mg; cited from earlier work
Cyp2c13 = assay: Taqman mRNA upregulation in rat liver; assay type: in vivo, Sprague-Dawley rat; settings: male-specific
[2] = Single-dose intravenous pharmacokinetics in dog; assay type: in vivo, Beagle dog; settings: male, plasma
Procedure, shortened: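 Three male Beagles in a cross-over design with 7-day wash-out between dosing events. The intravenous solution was PEG400/N-methylpyrrolidone/50 mmol/L TRIS-HCl pH 8.3 (1:1:2 v/v/v). Plasma stored at −20°C. T1/2 = ln(2)/λz; AUC by log-linear trapezoidal rule.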

[3] = Single-dose intravenous pharmacokinetics in rat; assay type: in vivo, Sprague-Dawley rat; settings: for AUC / Vd / clearance / half-life: Sprague-Dawley, plasma, iv
[4] = Toxicokinetics of the 4-week toxicity study in rat; assay type: in vivo, Sprague-Dawley rat; settings: for AUC0‐24 h (day 8/28): day 28
Cyp2c11 [5] = assay: Taqman mRNA upregulation in rat liver, 8-day mechanistic follow-up study; assay type: in vivo, Sprague-Dawley rat; settings: male rats, 8-day follow-up study, relative to vehicle control
Procedure, shortened: (§1)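 Male Sprague-Dawley rats (n = 4) were given 0, 5, 15 or 50 mg/kg daily for 8 days as a suspension in modified gelatine. Liver transcripts were normalised to 18S and to vehicle-treated rats by the ΔΔCT method; fold = 2−ΔΔCT.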

Cyp2c6 = assay: as above; assay type: in vivo, Sprague-Dawley rat; settings: male rats, 8-day follow-up study, relative to vehicle control
Procedure, shortened: as §1

Cyp3a1 = assay: Taqman mRNA upregulation in rat liver, 4-week toxicity study; assay type: in vivo, Sprague-Dawley rat
Procedure, shortened: (§2)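 Livers came from satellite-group rats of both sexes (n = 5–6) in the 4-week study, dosed once daily at 0, 50, 150, 450 or 1500 mg/kg in modified gelatine. Transcripts quantified by comparative Ct, normalised to 18S and to vehicle-treated controls; fold change = 2−ΔΔCT.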

[6] = Single-dose oral pharmacokinetics in dog; assay type: in vivo; settings: male, Beagle, plasma
Cyp3a2 = assay: Taqman mRNA upregulation in rat liver, 8-day mechanistic follow-up study; assay type: in vivo, Sprague-Dawley rat; settings: male rats, 8-day follow-up study, relative to vehicle control
Procedure, shortened: as §1

Cyp3a12 = assay: Taqman mRNA upregulation in dog liver, 4-week toxicity study; assay type: in vivo, Beagle dog; settings: 4 weeks; for increase in Cyp3a12 mRNA expression: 500 mg/kg
Procedure, shortened: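 Liver samples (n = 2–3) came from main-group Beagles of the 4-week study, dosed daily at 0, 5, 50 or 500 mg/kg in modified gelatine. Cyp3a12 transcript normalised to 18S and to vehicle-treated dogs (ΔΔCT); fold = 2−ΔΔCT.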

Cyp2c11 [7] = assay: Taqman mRNA upregulation in rat liver, 4-week toxicity study; assay type: in vivo, Sprague-Dawley rat; settings: male rats; for Upregulation of Cyp2c11 mRNA: 4-week study, relative to vehicle control
Procedure, shortened: as §2

Cyp2c12 = assay: Taqman mRNA upregulation in rat liver; assay type: in vivo, Sprague-Dawley rat; settings: either sex
[8] = Plasma exposure in the 8-day mechanistic follow-up study in male rats; assay type: in vivo, Sprague-Dawley rat; settings: for AUC: male, Sprague-Dawley, plasma, oral; for AUC / AUC0‐24 h (day 1) / AUC0‐24 h (day 8/28): rat; for AUC0‐24 h (day 1) / AUC0‐24 h (day 8/28): males, 8-day study

change in CYP2C9 mRNA expression (CYP2C9): No change
Induction of Cyp2c13 mRNA (Cyp2c13): No induction
AUC ([2]; Beagle, 0.1 mg/kg): 320 ng·h/mL
Vd ([2]; Beagle, 0.1 mg/kg): 1.2 L/kg
clearance ([2]; Beagle, 0.1 mg/kg): 5.2 mL/min/kg
half-life ([2]; Beagle, 0.1 mg/kg): 3.9 h
AUC ([2]; Beagle, 0.3 mg/kg): 910 ng·h/mL
Vd ([2]; Beagle, 0.3 mg/kg): 1.1 L/kg
clearance ([2]; Beagle, 0.3 mg/kg): 5.7 mL/min/kg
half-life ([2]; Beagle, 0.3 mg/kg): 4.3 h
half-life ([2]; beagle): 3.9 to 4.3 h
T 1/2 ([3]; F, 0.3 mg/kg single iv, geometric mean (range)): 8.9 (6.6‐12) h
AUC ([3]; female, 0.3 mg/kg): 2990 ng·h/mL
Vd ([3]; female, 0.3 mg/kg): 1.4 L/kg
clearance ([3]; female, 0.3 mg/kg): 2 mL/min/kg
half-life ([3]; female, 0.3 mg/kg): 8.9 h
AUC ([3]; male, 0.1 mg/kg): 270 ng·h/mL
Vd ([3]; male, 0.1 mg/kg): 1.6 L/kg
clearance ([3]; male, 0.1 mg/kg): 6.5 mL/min/kg
half-life ([3]; male, 0.1 mg/kg): 3.8 h
AUC ([3]; male, 0.3 mg/kg): 610 ng·h/mL
Vd ([3]; male, 0.3 mg/kg): 1.2 L/kg
clearance ([3]; male, 0.3 mg/kg): 8.2 mL/min/kg
half-life ([3]; male, 0.3 mg/kg): 1.9 h
CL in female rats as percent of the value in male animals ([3]; single iv): 25%
Upregulation of Cyp2c11 mRNA (Cyp2c11 [5]; 5 mg/kg daily): 1.55 ± 0.22
Upregulation of Cyp2c11 mRNA (Cyp2c11 [5]; 15 mg/kg daily): 1.65 ± 1.35
Upregulation of Cyp2c11 mRNA (Cyp2c11 [5]; 50 mg/kg daily): 2.50 ± 0.85
Upregulation of Cyp2c6 mRNA (Cyp2c6; 5 mg/kg daily): 1.92 ± 0.45
Upregulation of Cyp2c6 mRNA (Cyp2c6; 15 mg/kg daily): 1.55 ± 1.21
Upregulation of Cyp2c6 mRNA (Cyp2c6; 50 mg/kg daily): 3.08 ± 2.45
AUC ([6]; 1 mg/kg): 2370 ng·h/mL
Cmax ([6]; 1 mg/kg): 410 ng/mL
Tmax ([6]; 1 mg/kg): 2 h
AUC ([6]; 10 mg/kg): 27500 ng·h/mL
bioavailability ([6]; 10 mg/kg): 86%
Upregulation of Cyp3a2 mRNA (Cyp3a2; 5 mg/kg daily): 1.46 ± 0.18
Upregulation of Cyp3a2 mRNA (Cyp3a2; 15 mg/kg daily): 2.37 ± 1.43
Upregulation of Cyp3a2 mRNA (Cyp3a2; 50 mg/kg daily): 4.04 ± 0.98
Induction of Cyp2c12 mRNA (Cyp2c12): No induction
change in AUC0‐24h after 8 days treatment ([8]; male rats, 3 mg/kg): No change
AUC0‐24h (day 1) as percent of the AUC0‐24h (day 1) in the 4‐week study ([8]; male rats, 50 mg/kg, different macitentan batches (particle size)): 13%
AUC ([8]; 15 mg/kg): 20300 ng·h/mL
AUC ([8]; 50 mg/kg): 26800 ng·h/mL
AUC0‐24 h (day 1) ([8]; 3 mg/kg daily oral): 3.09 μg/mL"h
AUC0‐24 h (day 8/28) ([8]; 3 mg/kg daily oral): 3.05 μg/mL"h
AUC0‐24 h (day 1) ([8]; 15 mg/kg daily oral): 20.3 μg/mL"h
AUC0‐24 h (day 8/28) ([8]; 15 mg/kg daily oral): 12.3 μg/mL"h
AUC0‐24 h (day 1) ([8]; 50 mg/kg daily oral): 26.8 μg/mL"h
AUC0‐24 h (day 8/28) ([8]; 50 mg/kg daily oral): 16.8 μg/mL"h
SMILES: CCCNS(=O)(=O)Nc1ncnc(OCCOc2ncc(Br)cn2)c1-c1ccc(Br)cc1 [macitentan]
increase in AUC0‐24h from 50 to 500 mg/kg ([1]; 4-week toxicity study): 5.1 fold
AUC ([1]; beagle, plasma, oral, 5 mg/kg): 17500 ng·h/mL
AUC0‐24 h (day 1) ([1]; females, 5 mg/kg daily oral): 11.6 μg/mL"h
AUC0‐24 h (day 8/28) ([1]; females, 5 mg/kg daily oral): 10.5 μg/mL"h
AUC0‐24 h (day 1) ([1]; females, 50 mg/kg daily oral): 94.8 μg/mL"h
AUC0‐24 h (day 8/28) ([1]; females, 50 mg/kg daily oral): 46.5 μg/mL"h
AUC0‐24 h (day 1) ([1]; females, 500 mg/kg daily oral): 504 μg/mL"h
AUC0‐24 h (day 8/28) ([1]; females, 500 mg/kg daily oral): 84.4 μg/mL"h
AUC0‐24 h (day 1) ([1]; males, 5 mg/kg daily oral): 17.5 μg/mL"h
AUC0‐24 h (day 8/28) ([1]; males, 5 mg/kg daily oral): 14.7 μg/mL"h
AUC0‐24 h (day 1) ([1]; males, 50 mg/kg daily oral): 134 μg/mL"h
AUC0‐24 h (day 8/28) ([1]; males, 50 mg/kg daily oral): 39.1 μg/mL"h
AUC0‐24 h (day 1) ([1]; males, 500 mg/kg daily oral): 692 μg/mL"h
AUC0‐24 h (day 8/28) ([1]; males, 500 mg/kg daily oral): 44.9 μg/mL"h
effect on the pharmacokinetics of the sensitive CYP3A4 substrate sildenafil (CYP3A4): neither changed the pharmacokinetics
AUC0‐24 h (day 1) ([4]; females, 50 mg/kg daily oral): 726 μg/mL"h
AUC0‐24 h (day 8/28) ([4]; females, 50 mg/kg daily oral): 490 μg/mL"h
AUC0‐24 h (day 1) ([4]; females, 150 mg/kg daily oral): 1160 μg/mL"h
AUC0‐24 h (day 8/28) ([4]; females, 150 mg/kg daily oral): 776 μg/mL"h
AUC0‐24 h (day 1) ([4]; females, 450 mg/kg daily oral): 1590 μg/mL"h
AUC0‐24 h (day 8/28) ([4]; females, 450 mg/kg daily oral): 1280 μg/mL"h
AUC0‐24 h (day 1) ([4]; females, 1500 mg/kg daily oral): 2500 μg/mL"h
AUC0‐24 h (day 8/28) ([4]; females, 1500 mg/kg daily oral): 1590 μg/mL"h
AUC0‐24 h (day 1) ([4]; males, 50 mg/kg daily oral): 213 μg/mL"h
AUC0‐24 h (day 8/28) ([4]; males, 50 mg/kg daily oral): 114 μg/mL"h
AUC0‐24 h (day 1) ([4]; males, 150 mg/kg daily oral): 382 μg/mL"h
AUC0‐24 h (day 8/28) ([4]; males, 150 mg/kg daily oral): 200 μg/mL"h
AUC0‐24 h (day 1) ([4]; males, 450 mg/kg daily oral): 595 μg/mL"h
AUC0‐24 h (day 8/28) ([4]; males, 450 mg/kg daily oral): 327 μg/mL"h
AUC0‐24 h (day 1) ([4]; males, 1500 mg/kg daily oral): 979 μg/mL"h
AUC0‐24 h (day 8/28) ([4]; males, 1500 mg/kg daily oral): 365 μg/mL"h
Upregulation of Cyp3a1 mRNA (Cyp3a1; female rats, 50 mg/kg daily, 4-week study, relative to vehicle control): 12.1 ± 4.4
Upregulation of Cyp3a1 mRNA (Cyp3a1; female rats, 150 mg/kg daily, 4-week study, relative to vehicle control): 38.3 ± 10.7
Upregulation of Cyp3a1 mRNA (Cyp3a1; female rats, 450 mg/kg daily, 4-week study, relative to vehicle control): 55.3 ± 13.1
Upregulation of Cyp3a1 mRNA (Cyp3a1; female rats, 1500 mg/kg daily, 4-week study, relative to vehicle control): 106 ± 34
Upregulation of Cyp3a1 mRNA (Cyp3a1; female rats, 1500 mg/kg, 4 weeks, vs control): 106 fold
Upregulation of Cyp3a1 mRNA (Cyp3a1; male rats, 50 mg/kg daily, 4-week study, relative to vehicle control = 1.00): 2.17 ± 0.37
Upregulation of Cyp3a1 mRNA (Cyp3a1; male rats, 150 mg/kg daily, 4-week study, relative to vehicle control): 3.51 ± 1.36
Upregulation of Cyp3a1 mRNA (Cyp3a1; male rats, 450 mg/kg daily, 4-week study, relative to vehicle control): 4.87 ± 0.51
Upregulation of Cyp3a1 mRNA (Cyp3a1; male rats, 1500 mg/kg daily, 4-week study, relative to vehicle control): 9.96 ± 4.18
increase of Cyp3a1 mRNA vs control (Cyp3a1; male rats, 1500 mg/kg, 4 weeks): about 10 fold
Upregulation of Cyp3a12 mRNA (Cyp3a12; female dogs, 5 mg/kg daily, relative to vehicle control): 2.84 ± 0.44
Upregulation of Cyp3a12 mRNA (Cyp3a12; female dogs, 50 mg/kg daily, relative to vehicle control): 4.34 ± 0.61
Upregulation of Cyp3a12 mRNA (Cyp3a12; female dogs, 500 mg/kg daily, relative to vehicle control, n = 2 only): 12.7 ^a
increase in Cyp3a12 mRNA expression (Cyp3a12; female dogs): 12.7 fold
Upregulation of Cyp3a12 mRNA (Cyp3a12; male dogs, 5 mg/kg daily, relative to vehicle control = 1.00): 1.63 ± 0.72
Upregulation of Cyp3a12 mRNA (Cyp3a12; male dogs, 50 mg/kg daily, relative to vehicle control): 6.45 ± 1.71
Upregulation of Cyp3a12 mRNA (Cyp3a12; male dogs, 500 mg/kg daily, relative to vehicle control): 18.6 ^b
increase in Cyp3a12 mRNA expression (Cyp3a12; male dogs): 18.6 fold
increase of Cyp2c11 mRNA levels vs control (Cyp2c11 [7]; 450 mg/kg and 1500 mg/kg, 4 weeks): about 50%
Upregulation of Cyp2c11 mRNA (Cyp2c11 [7]; 450 mg/kg daily): 1.48 ± 0.48
Upregulation of Cyp2c11 mRNA (Cyp2c11 [7]; 1500 mg/kg daily): 1.43 ± 0.55

Reference: paper PMC7330163 (Pharmacology Research & Perspectives, 2020)
